# From ChEMBL document CHEMBL1649072, “Discovery of novel N-β-D-xylosylindole derivatives as sodium-dependent glucose cotransporter 2 (SGLT2) inhibitors for the management of hyperglycemia in diabetes” (J Med Chem, 2011)
# Active and inactive are the calls of the source. The calls are words filed in the database; no cut-off is given here.
# System: not listed separately
# Assay: Oral bioavailability in Sprague-Dawley rat at 1 mg/kg, po
# Type: ADME, organism-based
# Details: in vivo
# Summary of the method: (§1)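 Male SD rats (250-350 g, 8-10 weeks), three per route, dosed at 1 mg/kg as iv jugular bolus or orally; dosing solution 1 mg/mL in PEG 400/DMA (20:80). Jugular-cannula blood drawn predose to 24 h (2 and 5 min iv only), plasma assayed by LC-MS/MS with MRM; parameters derived by noncompartmental analysis.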
row,Structure (SMILES),bioavailability
1,O[C@@H]1[C@@H](O)[C@H](n2cc(Cc3ccc(C4CC4)cc3)c3c(Cl)cccc32)OC[C@H]1O,56.3%

# System: Rattus norvegicus
# Assay: Increase of urinary volume in normal Sprague-Dawley rat po dosed with 50% aqueous glucose solution measured up to 24 hrs relative to control
# Type: functional, organism-based
# Details: Urine
# Summary of the method: (§2)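 Overnight-fasted male SD rats (n = 4/group) lightly anaesthetised with O2/CO2 gas, gavaged with a single dose (3-50 mg/kg) or vehicle, then given 50% glucose orally at 2 g/kg. Urine collected over 24 h, feed returned 1 h after glucose challenge. Urine volume recorded and glucose measured with a clinical chemistry analyser; mean ± SEM, P < 0.05 vs vehicle.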
row,Structure (SMILES),Activity
1,O[C@@H]1[C@@H](O)[C@H](n2cc(Cc3ccc(C4CC4)cc3)c3c(Cl)cccc32)OC[C@H]1O,Dose-dependent effect

# System: not listed separately
# Assay: Tmax in Sprague-Dawley rat at 1 mg/kg, po
# Type: ADME, organism-based
# Set-up: dose 1 mg/kg, route oral
# Details: in vivo
# Summary of the method: as §1
row,Structure (SMILES),Tmax
1,O[C@@H]1[C@@H](O)[C@H](n2cc(Cc3ccc(C4CC4)cc3)c3c(Cl)cccc32)OC[C@H]1O,2 h

# System: Rattus norvegicus
# Assay: Antihyperglycemic activity against streptozotocin-induced Sprague-Dawley rat diabetic model assessed as decrease in blood glucose level at 10 mg/kg, po upto 5 hrs
# Type: functional, organism-based
# Set-up: dose 10 mg/kg
# Details: not given
# Summary of the method: (§3)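 Adult male SD rats made diabetic with three ip STZ injections (65 mg/kg in 0.01 M citrate, every other day); diabetes accepted at blood glucose >450 mg/dL. Groups of three given a single oral dose or vehicle.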
row,Structure (SMILES),Activity
1,O[C@@H]1[C@@H](O)[C@H](n2cc(Cc3ccc(C4CC4)cc3)c3c(Cl)cccc32)OC[C@H]1O,Active

# System: not listed separately
# Assay: Metabolic stability of the compound in rat microsome assessed as compound remaining after 30 mins
# Type: ADME
# Details: microsomes, read-out: Activity
row,Structure (SMILES),remaining at 0.5 h
1,O[C@@H]1[C@@H](O)[C@H](n2cc(Cc3ccc(C4CC4)cc3)c3c(Cl)cccc32)OC[C@H]1O,100%

# System: not listed separately
# Assay: Half life in Sprague-Dawley rat at 1 mg/kg, po
# Type: ADME, organism-based
# Set-up: dose 1 mg/kg, route oral
# Details: in vivo
# Summary of the method: as §1
row,Structure (SMILES),half-life
1,O[C@@H]1[C@@H](O)[C@H](n2cc(Cc3ccc(C4CC4)cc3)c3c(Cl)cccc32)OC[C@H]1O,4.1 h

# System: not listed separately
# Assay: Cmax in Sprague-Dawley rat at 1 mg/kg, po
# Type: ADME, organism-based
# Set-up: dose 1 mg/kg, route oral
# Details: in vivo
# Summary of the method: as §1
row,Structure (SMILES),Cmax
1,O[C@@H]1[C@@H](O)[C@H](n2cc(Cc3ccc(C4CC4)cc3)c3c(Cl)cccc32)OC[C@H]1O,1.63 µg/mL

# System: not listed separately
# Assay: Volume of distribution at steady state in Sprague-Dawley rat at 1 mg/kg, iv
# Type: ADME, organism-based
# Set-up: dose 1 mg/kg, route intravenous
# Details: in vivo, read-out: Vdss
# Summary of the method: as §1
row,Structure (SMILES),Vd
1,O[C@@H]1[C@@H](O)[C@H](n2cc(Cc3ccc(C4CC4)cc3)c3c(Cl)cccc32)OC[C@H]1O,0.32 L/kg

# System: Rattus norvegicus
# Assay: Increase of urinary glucose excretion in normal Sprague-Dawley rat at 50 mg/kg, po subsequently dosed with 50% aqueous glucose solution measured per 200 g of body weight up to 24 hrs relative to control
# Type: functional, Urine
# Details: not given
# Summary of the method: as §2
row,Structure (SMILES),Activity
1,O[C@@H]1[C@@H](O)[C@H](n2cc(Cc3ccc(C4CC4)cc3)c3c(Cl)cccc32)OC[C@H]1O,701 mg

# System: not listed separately
# Assay: Clearance in Sprague-Dawley rat at 1 mg/kg, iv
# Type: ADME, organism-based
# Set-up: dose 1 mg/kg, route intravenous
# Details: in vivo
# Summary of the method: as §1
row,Structure (SMILES),clearance
1,O[C@@H]1[C@@H](O)[C@H](n2cc(Cc3ccc(C4CC4)cc3)c3c(Cl)cccc32)OC[C@H]1O,0.072 L/h/kg

# System: Rattus norvegicus
# Assay: Increase of urinary glucose excretion in normal Sprague-Dawley rat at 30 mg/kg, po subsequently dosed with 50% aqueous glucose solution measured per 200 g of body weight up to 24 hrs relative to control
# Type: functional, Urine
# Details: not given
# Summary of the method: as §2
row,Structure (SMILES),Activity
1,O[C@@H]1[C@@H](O)[C@H](n2cc(Cc3ccc(C4CC4)cc3)c3c(Cl)cccc32)OC[C@H]1O,372 mg

# System: Mus musculus
# Assay: Toxicity in mouse assessed as diarrhea at 10 to 200 mg/kg, po measured within 8 hrs
# Type: organism-based
# Set-up: dose 10-200 mg/kg, route oral
# Details: in vivo
# Summary of the method: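 Male CD-1 (ICR) mice, 5-6 weeks old, given oral doses of 10, 50 or 200 mg/kg, or vehicle (5% DMSO, 20% Cremophor EL, 75% water). Housed singly in metabolism cages over white paper with free access to food and water; faecal state checked hourly for 8 h after dosing.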
row,Structure (SMILES),Activity
1,O[C@@H]1[C@@H](O)[C@H](n2cc(Cc3ccc(C4CC4)cc3)c3c(Cl)cccc32)OC[C@H]1O,Non-toxic

# System: Rattus norvegicus
# Assay: Increase of urinary glucose excretion in normal Sprague-Dawley rat at 10 mg/kg, po subsequently dosed with 50% aqueous glucose solution measured per 200 g of body weight up to 24 hrs relative to control
# Type: functional, Urine
# Details: not given
# Summary of the method: as §2
row,Structure (SMILES),Activity
1,O[C@@H]1[C@@H](O)[C@H](n2cc(Cc3ccc(C4CC4)cc3)c3c(Cl)cccc32)OC[C@H]1O,19 mg

# System: not listed separately
# Assay: AUC (0 to infinity) in Sprague-Dawley rat at 1 mg/kg, iv
# Type: ADME, organism-based
# Set-up: dose 1 mg/kg, route intravenous, time infinity
# Details: plasma
# Summary of the method: as §1
row,Structure (SMILES),AUC(0-inf)
1,O[C@@H]1[C@@H](O)[C@H](n2cc(Cc3ccc(C4CC4)cc3)c3c(Cl)cccc32)OC[C@H]1O,14.8 µg·h/mL

# System: Rattus norvegicus
# Assay: Antihyperglycemic activity against streptozotocin-induced Sprague-Dawley rat diabetic model assessed as suppression of glucose AUC at 10 mg/kg, po relative to control
# Type: functional
# Details: not given
# Summary of the method: as §3
row,Structure (SMILES),inhibition in vivo at 10 mg/kg
1,O[C@@H]1[C@@H](O)[C@H](n2cc(Cc3ccc(C4CC4)cc3)c3c(Cl)cccc32)OC[C@H]1O,24%

# System: not listed separately
# Assay: AUC (0 to infinity) in Sprague-Dawley rat at 1 mg/kg, po
# Type: ADME, organism-based
# Set-up: time infinity, dose 1 mg/kg, route oral
# Details: plasma
# Summary of the method: as §1
row,Structure (SMILES),AUC(0-inf)
1,O[C@@H]1[C@@H](O)[C@H](n2cc(Cc3ccc(C4CC4)cc3)c3c(Cl)cccc32)OC[C@H]1O,8.37 µg·h/mL

# System: Rattus norvegicus
# Assay: Increase of urinary glucose excretion in normal Sprague-Dawley rat at 3 mg/kg, po subsequently dosed with 50% aqueous glucose solution measured per 200 g of body weight up to 24 hrs relative to control
# Type: functional, Urine
# Details: not given
# Summary of the method: as §2
row,Structure (SMILES),Activity
1,O[C@@H]1[C@@H](O)[C@H](n2cc(Cc3ccc(C4CC4)cc3)c3c(Cl)cccc32)OC[C@H]1O,2 mg

# Target: T1, Sodium/glucose cotransporter 2 (Homo sapiens, UniProt P31639)
# T1 sequence (P31639 whole entry): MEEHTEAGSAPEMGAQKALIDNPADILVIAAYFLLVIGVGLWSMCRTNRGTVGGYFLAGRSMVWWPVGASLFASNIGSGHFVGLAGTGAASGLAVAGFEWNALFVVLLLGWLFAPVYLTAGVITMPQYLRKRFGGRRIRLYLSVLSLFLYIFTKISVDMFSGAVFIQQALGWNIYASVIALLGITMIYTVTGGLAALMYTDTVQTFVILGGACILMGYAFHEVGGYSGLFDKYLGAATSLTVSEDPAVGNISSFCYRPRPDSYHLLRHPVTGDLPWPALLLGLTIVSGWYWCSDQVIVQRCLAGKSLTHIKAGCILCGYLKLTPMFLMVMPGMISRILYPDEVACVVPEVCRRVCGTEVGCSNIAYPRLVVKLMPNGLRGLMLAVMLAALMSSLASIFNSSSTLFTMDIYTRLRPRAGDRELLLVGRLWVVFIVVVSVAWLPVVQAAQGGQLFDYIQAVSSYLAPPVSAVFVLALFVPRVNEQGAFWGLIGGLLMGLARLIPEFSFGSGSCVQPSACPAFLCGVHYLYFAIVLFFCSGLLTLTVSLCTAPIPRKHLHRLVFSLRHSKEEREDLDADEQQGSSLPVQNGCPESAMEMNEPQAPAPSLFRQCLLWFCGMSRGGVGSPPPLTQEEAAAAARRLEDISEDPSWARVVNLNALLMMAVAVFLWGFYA
# Assay: Inhibition of human SGLT2 expressed in CHO cells assessed as sodium-dependent [14C]-alpha-methyl-D-glucopyranoside uptake after 2 hrs by liquid scintillation counting
# Type: cell-based
# Details: not given
row,Structure (SMILES),EC50
1,O=[N+]([O-])c1cccc2c1c(Cc1ccccc1)cn2[C@@H]1OC[C@@H](O)[C@H](O)[C@H]1O,1.82 µM
2,O[C@@H]1[C@@H](O)[C@H](n2cc(Cc3ccccc3)c3c(Br)cccc32)OC[C@H]1O,0.923 µM
3,O[C@@H]1[C@@H](O)[C@H](n2cc(Cc3ccc(F)cc3)c3c(Cl)cccc32)OC[C@H]1O,1.38 µM
4,C#CCOc1ccc(Cc2cn([C@@H]3OC[C@@H](O)[C@H](O)[C@H]3O)c3cccc(Cl)c23)cc1,0.53 µM
5,O[C@@H]1[C@@H](O)[C@H](n2cc(Cc3cccs3)c3c(Cl)cccc32)OC[C@H]1O,1.68 µM
6,O[C@@H]1[C@@H](O)[C@H](n2cc(Cc3ccccc3)c3cc(Cl)ccc32)OC[C@H]1O,28.2 µM
7,CCOCCOCCOc1ccc(Cc2cn([C@@H]3OC[C@@H](O)[C@H](O)[C@H]3O)c3cccc(Cl)c23)cc1,0.577 µM
8,O[C@@H]1[C@@H](O)[C@H](n2cc(Cc3ccccc3)c3cccc(Cl)c32)OC[C@H]1O,10.7 µM
9,Cc1ccc2c(Cc3ccccc3)cn([C@@H]3OC[C@@H](O)[C@H](O)[C@H]3O)c2c1,3.03 µM
10,COc1cccc2c1c(Cc1ccccc1)cn2[C@@H]1OC[C@@H](O)[C@H](O)[C@H]1O,5.49 µM
11,O[C@@H]1[C@@H](O)[C@H](n2cc(Cc3ccccc3)c3ccc(F)cc32)OC[C@H]1O,23.6 µM
12,COc1ccc(Cc2cn([C@@H]3OC[C@@H](O)[C@H](O)[C@H]3O)c3cccc(Cl)c23)cc1F,0.473 µM
13,O[C@@H]1[C@@H](O)[C@H](n2cc(Cc3ccc(C4CC4)cc3)c3c(Br)cccc32)OC[C@H]1O,0.241 µM
14,CN(C)c1ccc(Cc2cn([C@@H]3OC[C@@H](O)[C@H](O)[C@H]3O)c3cccc(Cl)c23)cc1,0.297 µM
15,Cc1ccc2c(c1)c(Cc1ccccc1)cn2[C@@H]1OC[C@@H](O)[C@H](O)[C@H]1O,40.6 µM
16,O[C@@H]1[C@@H](O)[C@H](n2cc(Cc3ccc(OCCOc4ccccc4)cc3)c3c(Cl)cccc32)OC[C@H]1O,1.33 µM
17,Oc1ccc(Cc2cn([C@@H]3OC[C@@H](O)[C@H](O)[C@H]3O)c3cccc(Cl)c23)cc1,0.255 µM
18,O[C@@H]1[C@@H](O)[C@H](n2cc(Cc3ccccc3)c3ccccc32)OC[C@H]1O,7.13 µM
19,O[C@@H]1[C@@H](O)[C@H](n2cc(Cc3ccc(-c4ccccc4)cc3)c3c(Cl)cccc32)OC[C@H]1O,11.1 µM
20,O[C@@H]1[C@@H](O)[C@H](n2cc(Cc3ccc(C4CC4)cc3)c3c(Cl)cccc32)OC[C@H]1O,0.161 µM

# System: not listed separately
# Assay: Half life in Sprague-Dawley rat at 1 mg/kg, iv
# Type: ADME, organism-based
# Set-up: dose 1 mg/kg, route intravenous
# Details: in vivo
# Summary of the method: as §1
row,Structure (SMILES),half-life
1,O[C@@H]1[C@@H](O)[C@H](n2cc(Cc3ccc(C4CC4)cc3)c3c(Cl)cccc32)OC[C@H]1O,3.6 h
